Assay results reported in ChEMBL document CHEMBL5649170, “Sustained microglial depletion with CSF1R inhibitor impairs parenchymal plaque development in an Alzheimer's disease model” (Nat Commun, 2019).
Active and inactive are the calls of the source. No cut-off for these calls is given here.

Assays:
[1] = Effect on Dync1i1 gene expression in wildtype mouse hippocampus assessed as percent change in Reads Per kilo base per Million mapped reads at 1200 ppm administered as rodent chow starting from 1.5 months and measured after 7 months by RNA-Seq analysis (reference value: 96.347 to 105.024 %); type: functional; details: route po, time 5.5 months, 4015 h
Mus musculus [2] = assay: Antialzheimer activity in 5XFAD mouse assessed as amyloidbeta42 level in detergent soluble thalamus fraction measured per microgram protein at 1200 ppm administered as rodent chow starting from 1.5 months and measured after 7 months by ELISA (reference value: 0 to 0.271 pg); type: functional; details: route po, time 5.5 months, 4015 h
How it was run: (§1)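 PLX5622 at 1200 ppm in chow given to 5xFAD mice from 1.5 months to 4 or 7 months of age; cortex and thalamus homogenized in TPER (detergent-soluble), pellets re-homogenized in 70% formic acid and spun 100,000 g, 1 h, 4 °C (insoluble); protein by Bradford/Lowry; Aβ species measured by Meso Scale electrochemiluminescence immunoassay, normalized to protein; n = 7–8 per group at 7 months.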

[3] = molecular target: Serine/threonine-protein kinase Sgk1 (Homo sapiens, UniProt O00141); assay: Inhibition of SGK (unknown origin)
Chain of Serine/threonine-protein kinase Sgk1 (O00141 whole entry): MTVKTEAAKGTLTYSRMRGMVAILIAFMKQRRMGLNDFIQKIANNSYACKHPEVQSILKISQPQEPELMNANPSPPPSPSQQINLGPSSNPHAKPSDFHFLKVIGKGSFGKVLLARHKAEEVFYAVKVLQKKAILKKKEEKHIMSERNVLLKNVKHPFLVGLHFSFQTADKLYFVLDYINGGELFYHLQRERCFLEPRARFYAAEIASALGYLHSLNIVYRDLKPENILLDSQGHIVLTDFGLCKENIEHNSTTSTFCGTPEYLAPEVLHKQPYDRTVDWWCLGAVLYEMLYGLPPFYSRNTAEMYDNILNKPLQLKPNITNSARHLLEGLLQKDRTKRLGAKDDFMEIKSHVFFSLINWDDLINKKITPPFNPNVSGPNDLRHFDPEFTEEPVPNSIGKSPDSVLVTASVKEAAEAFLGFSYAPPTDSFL

[4] = molecular target: Protein kinase C beta type (Homo sapiens, UniProt P05771); assay: Inhibition of PRKCB1 (unknown origin)
Chain of Protein kinase C beta type (P05771 whole entry): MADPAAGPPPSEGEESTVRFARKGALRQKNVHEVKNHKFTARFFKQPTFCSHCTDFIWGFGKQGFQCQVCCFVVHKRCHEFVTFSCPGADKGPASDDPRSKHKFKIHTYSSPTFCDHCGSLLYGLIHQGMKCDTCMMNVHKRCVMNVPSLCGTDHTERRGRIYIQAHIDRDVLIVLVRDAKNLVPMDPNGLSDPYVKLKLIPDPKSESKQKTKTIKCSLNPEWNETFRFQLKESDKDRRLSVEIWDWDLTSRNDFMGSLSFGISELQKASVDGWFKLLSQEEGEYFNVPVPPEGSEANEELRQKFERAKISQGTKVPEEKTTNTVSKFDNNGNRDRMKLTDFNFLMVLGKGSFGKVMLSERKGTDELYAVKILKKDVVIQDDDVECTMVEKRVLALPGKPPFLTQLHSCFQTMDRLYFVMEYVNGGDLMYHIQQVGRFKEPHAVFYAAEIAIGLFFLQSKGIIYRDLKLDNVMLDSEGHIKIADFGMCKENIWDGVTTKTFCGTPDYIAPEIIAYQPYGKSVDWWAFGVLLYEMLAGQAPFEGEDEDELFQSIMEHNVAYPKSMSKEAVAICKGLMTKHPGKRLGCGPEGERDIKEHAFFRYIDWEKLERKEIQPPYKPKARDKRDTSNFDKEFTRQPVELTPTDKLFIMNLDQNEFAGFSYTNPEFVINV

[5] = Ratio of drug concentration in 5XFAD mouse brain to plasma at 1200 ppm administered as rodent chow for 180 days; type: ADME, cell-free; details: brain and plasma, route po, time 180 day, read-out: BPR
Mus musculus [6] = assay: Prevention of Gabrb2 gene downregulation in 5XFAD mouse hippocampus at 1200 ppm administered as rodent chow starting from 1.5 months and measured after 7 months by Nanostring analysis; type: functional, tissue-based; details: route po, time 5.5 months
[7] = molecular target: Protein kinase C gamma type (Homo sapiens, UniProt P05129); assay: Inhibition of PRKCG (unknown origin)
[8] = Prevention of Kcnq3 gene downregulation in 5XFAD mouse hippocampus assessed as percent change in Reads Per kilo base per Million mapped reads at 1200 ppm administered as rodent chow starting from 1.5 months and measured after 7 months by RNA-Seq analysis (reference value: 55.386 to 68.581 %); type: functional; details: route po, time 5.5 months, 4015 h
[9] = Toxicity in wildtype mouse assessed as number of entries to perimeter zone at 1200 ppm administered as rodent chow for 10 to 24 weeks by Open field test (reference value: 20 to 64); details: in vivo, po, time 10-24 weeks
[10] = molecular target: Tyrosine-protein kinase Mer (Homo sapiens, UniProt Q12866); assay: Inhibition of MERTK (unknown origin)
Chain of Tyrosine-protein kinase Mer (Q12866 whole entry): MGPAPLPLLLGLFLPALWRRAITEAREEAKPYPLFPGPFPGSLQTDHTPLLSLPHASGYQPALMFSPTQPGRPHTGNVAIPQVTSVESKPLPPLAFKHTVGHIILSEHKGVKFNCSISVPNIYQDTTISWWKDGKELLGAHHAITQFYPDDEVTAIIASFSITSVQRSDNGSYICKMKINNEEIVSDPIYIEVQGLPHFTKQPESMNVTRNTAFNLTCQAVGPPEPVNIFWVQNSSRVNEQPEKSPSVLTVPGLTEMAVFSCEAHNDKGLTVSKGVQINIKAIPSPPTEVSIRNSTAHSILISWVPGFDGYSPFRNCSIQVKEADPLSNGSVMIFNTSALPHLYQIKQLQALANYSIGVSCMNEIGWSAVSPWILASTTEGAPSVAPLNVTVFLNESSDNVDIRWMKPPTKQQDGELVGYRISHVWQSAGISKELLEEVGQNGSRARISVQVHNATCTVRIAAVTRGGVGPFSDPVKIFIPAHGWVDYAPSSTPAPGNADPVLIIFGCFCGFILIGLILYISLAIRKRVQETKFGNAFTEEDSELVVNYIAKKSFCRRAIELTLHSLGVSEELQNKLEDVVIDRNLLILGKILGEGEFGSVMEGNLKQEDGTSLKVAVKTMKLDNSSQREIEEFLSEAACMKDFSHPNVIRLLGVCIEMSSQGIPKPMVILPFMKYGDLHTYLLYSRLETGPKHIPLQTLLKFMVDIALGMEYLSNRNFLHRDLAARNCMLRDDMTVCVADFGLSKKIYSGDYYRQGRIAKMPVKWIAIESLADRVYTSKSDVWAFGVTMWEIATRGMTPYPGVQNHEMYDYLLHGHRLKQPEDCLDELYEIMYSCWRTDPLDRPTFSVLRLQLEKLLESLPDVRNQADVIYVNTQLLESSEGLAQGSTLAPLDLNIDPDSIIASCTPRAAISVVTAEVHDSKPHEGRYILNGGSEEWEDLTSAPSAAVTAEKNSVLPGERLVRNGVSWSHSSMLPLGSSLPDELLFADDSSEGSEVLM

Mus musculus [11] = assay: Prevention of immune pathway related gene upregulation in 5XFAD mouse hippocampus assessed as percent change in Reads Per kilo base per Million mapped reads at 1200 ppm administered as rodent chow starting from 1.5 months and measured after 7 months by GO enrichment analysis; type: functional, tissue-based; details: route po, time 5.5 months
[12] = molecular target: Insulin-like growth factor 1 receptor (Homo sapiens, UniProt P08069); assay: Inhibition of IGF1R (unknown origin)
[13] = molecular target: Maternal embryonic leucine zipper kinase (Homo sapiens, UniProt Q14680); assay: Inhibition of MELK (unknown origin)
Chain of Maternal embryonic leucine zipper kinase (Q14680 whole entry): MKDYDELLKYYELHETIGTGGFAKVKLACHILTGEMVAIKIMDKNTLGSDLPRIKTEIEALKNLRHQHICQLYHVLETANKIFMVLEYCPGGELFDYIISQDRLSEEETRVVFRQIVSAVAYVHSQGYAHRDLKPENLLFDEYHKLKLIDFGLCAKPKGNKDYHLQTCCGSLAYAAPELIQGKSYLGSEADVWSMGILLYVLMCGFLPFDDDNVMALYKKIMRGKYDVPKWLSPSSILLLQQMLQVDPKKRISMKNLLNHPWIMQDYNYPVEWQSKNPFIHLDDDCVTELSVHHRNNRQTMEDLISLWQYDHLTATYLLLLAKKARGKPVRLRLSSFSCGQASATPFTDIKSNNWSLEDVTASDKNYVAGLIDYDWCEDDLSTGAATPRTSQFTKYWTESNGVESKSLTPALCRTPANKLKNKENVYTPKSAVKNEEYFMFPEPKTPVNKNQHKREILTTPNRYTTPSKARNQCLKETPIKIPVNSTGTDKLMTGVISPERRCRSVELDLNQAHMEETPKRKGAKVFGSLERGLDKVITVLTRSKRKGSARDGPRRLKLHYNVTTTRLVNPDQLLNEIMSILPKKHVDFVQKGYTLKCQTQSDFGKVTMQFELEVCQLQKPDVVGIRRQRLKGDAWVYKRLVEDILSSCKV

Mus musculus [14] = assay: Effect on APP processing pathway in wildtype mouse assessed as PEN2 protein signal intensity in cortex at 1200 ppm administered as rodent starting from 1.5 months and measured after 7 months (reference value: 47.716 to 128.950 %); type: functional; details: route po, time 5.5 months, 4015 h
[15] = Effect on Hexb gene expression in 5XFAD mouse thalamus at 1200 ppm administered as rodent chow starting from 1.5 months and measured after 7 months by RNA-Seq analysis (reference value: 75.322 to 93.439 RPKM); type: functional; details: route po, time 5.5 months, 4015 h
Mus musculus [16] = assay: Prevention of C1qc gene upregulation in 5XFAD mouse hippocampus at 1200 ppm administered as rodent chow starting from 1.5 months and measured after 7 months by Nanostring analysis; type: functional, tissue-based; details: route po, time 5.5 months
[17] = Prevention of Nos1ap gene downregulation in 5XFAD mouse hippocampus assessed as percent change in Reads Per kilo base per Million mapped reads at 1200 ppm administered as rodent chow starting from 1.5 months and measured after 7 months by RNA-Seq analysis (reference value: 58.209 to 93.063 %); type: functional; details: route po, time 5.5 months, 4015 h
[18] = molecular target: Tyrosine-protein kinase CSK (Homo sapiens, UniProt P41240); assay: Inhibition of CSK (unknown origin)
Chain of Tyrosine-protein kinase CSK (P41240 whole entry): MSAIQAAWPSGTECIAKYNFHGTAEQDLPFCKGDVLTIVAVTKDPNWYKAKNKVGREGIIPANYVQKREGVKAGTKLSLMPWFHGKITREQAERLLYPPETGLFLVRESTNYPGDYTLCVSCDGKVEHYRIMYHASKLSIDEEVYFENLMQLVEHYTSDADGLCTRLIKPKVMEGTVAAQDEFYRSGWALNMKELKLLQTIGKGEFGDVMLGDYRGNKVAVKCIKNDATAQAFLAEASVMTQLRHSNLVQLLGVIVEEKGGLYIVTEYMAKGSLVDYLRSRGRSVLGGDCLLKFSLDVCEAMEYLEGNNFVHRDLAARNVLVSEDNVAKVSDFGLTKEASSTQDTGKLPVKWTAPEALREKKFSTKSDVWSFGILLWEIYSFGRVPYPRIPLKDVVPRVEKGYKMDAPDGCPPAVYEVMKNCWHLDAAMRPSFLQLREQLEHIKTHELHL

[19] = Effect on Hexb gene expression in wild type mouse cortex at 1200 ppm administered as rodent chow starting from 1.5 months and measured after 7 months by RNA-Seq analysis (reference value: 38.813 to 48.079); type: functional; details: route po, time 5.5 months, 4015 h
Mus musculus [20] = assay: Antialzheimer activity in 5XFAD mouse assessed as amyloidbeta42 level in detergent soluble cortex fraction measured per microgram protein at 1200 ppm administered as rodent chow starting from 1.5 months and measured after 7 months by ELISA (reference value: 0 to 0.239 pg); type: functional; details: route po, time 5.5 months, 4015 h; how it was run: as §1
[21] = Effect on Zfp286 gene expression in wildtype mouse hippocampus assessed as percent change in Reads Per kilo base per Million mapped reads at 1200 ppm administered as rodent chow starting from 1.5 months and measured after 7 months by RNA-Seq analysis (reference value: 85.126 to 114.292 %); type: functional; details: route po, time 5.5 months, 4015 h
[22] = Drug concentration in mouse brain at 300 ppm administered as rodent chow for 14 days; type: ADME, tissue-based; details: route po, time 14 day, read-out: Ct
[23] = Effect on Cx3cr1 gene expression in wild type mouse cortex at 1200 ppm administered as rodent chow starting from 1.5 months and measured after 7 months by RNA-Seq analysis (reference value: 9.334 to 12.119); type: functional; details: route po, time 5.5 months, 4015 h
Mus musculus [24] = assay: Antialzheimer activity in 5XFAD mouse assessed as microglial elimination in thalamus at 1200 ppm administered as rodent chow for 10 weeks by Thio-S staining based confocal microscopic analysis; type: functional, organism-based; details: route po
How it was run: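 1.5-month-old 5xFAD mice fed 1200 ppm PLX5622 chow for 10 weeks; free-floating sections stained with Thio-S and immunolabeled for IBA1 (5% normal serum/0.2% Triton X-100 block, 60 min); confocal imaging of cortex and thalamus to assess remaining microglia.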

[25] = Toxicity in wildtype mouse assessed as time to locate platform at 1200 ppm administered as rodent chow for 10 to 24 weeks by Morris water maze test (reference value: 3.195 to 56.218 sec); details: in vivo, po, time 10-24 weeks
[26] = molecular target: Ribosomal protein S6 kinase alpha-4 (Homo sapiens, UniProt O75676); assay: Inhibition of RPS6KA4 (unknown origin)
Chain of Ribosomal protein S6 kinase alpha-4 (O75676 whole entry): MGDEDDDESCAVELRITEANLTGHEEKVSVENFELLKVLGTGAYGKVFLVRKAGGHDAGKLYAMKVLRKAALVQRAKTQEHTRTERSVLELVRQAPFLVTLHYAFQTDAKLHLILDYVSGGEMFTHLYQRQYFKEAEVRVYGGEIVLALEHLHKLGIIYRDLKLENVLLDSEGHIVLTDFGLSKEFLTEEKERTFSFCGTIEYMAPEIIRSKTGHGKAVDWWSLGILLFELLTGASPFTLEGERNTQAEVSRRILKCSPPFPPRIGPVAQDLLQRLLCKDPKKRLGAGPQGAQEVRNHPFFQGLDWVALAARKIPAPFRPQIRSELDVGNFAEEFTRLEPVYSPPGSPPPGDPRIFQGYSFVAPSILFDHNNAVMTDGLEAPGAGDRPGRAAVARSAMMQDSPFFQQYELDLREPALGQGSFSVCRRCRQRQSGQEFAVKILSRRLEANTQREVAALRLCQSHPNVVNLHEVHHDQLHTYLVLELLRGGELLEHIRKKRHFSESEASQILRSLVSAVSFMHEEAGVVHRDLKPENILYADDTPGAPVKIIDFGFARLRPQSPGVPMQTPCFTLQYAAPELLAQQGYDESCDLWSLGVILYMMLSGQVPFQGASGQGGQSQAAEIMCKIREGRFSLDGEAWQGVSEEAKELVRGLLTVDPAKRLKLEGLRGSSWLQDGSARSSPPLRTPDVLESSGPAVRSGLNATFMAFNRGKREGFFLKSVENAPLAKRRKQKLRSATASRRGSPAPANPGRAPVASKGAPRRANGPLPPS

Mus musculus [27] = assay: Antialzheimer activity in 5XFAD mouse assessed as time spent in open arm at 1200 ppm administered as rodent chow for 10 to 24 weeks by Elevated plus maze test (reference value: 34.1 to 208.9 sec); type: functional; details: route po, time 10-24 weeks
Mus musculus [28] = assay: Prevention of Fcrls gene upregulation in 5XFAD mouse hippocampus at 1200 ppm administered as rodent chow starting from 1.5 months and measured after 7 months by Nanostring analysis; type: functional, tissue-based; details: route po, time 5.5 months
Mus musculus [29] = assay: Antialzheimer activity in wildtype mouse assessed as number of Iba positive cells per FOV in thalamus at 1200 ppm administered as rodent chow starting from 1.5 months and measured after 4 months (reference value: 232 to 320); type: functional; details: route po, time 2.5 months, 1825 h
Mus musculus [30] = assay: Prevention of Hgf gene downregulation in 5XFAD mouse hippocampus at 1200 ppm administered as rodent chow starting from 1.5 months and measured after 7 months by Nanostring analysis; type: functional, tissue-based; details: route po, time 5.5 months

SMILES: COc1ncc(F)cc1CNc1ccc(Cc2c[nH]c3ncc(C)cc23)c(F)n1 [PLX-5622]
- Activity [1]: 81.186%
- Activity (Mus musculus [2]): 0 pg
- IC50 [3]: > 1 µM
- IC50 [4]: > 1 µM
- Kp at 4320 h [5]: 0.26
- Activity (Mus musculus [6]): Active
- IC50 [7]: > 1 µM
- Activity [8]: 68.859%
- Activity [9]: 13
- IC50 [10]: > 1 µM
- Activity (Mus musculus [11]): Active
- IC50 [12]: > 1 µM
- IC50 [13]: > 1 µM
- Activity (Mus musculus [14]): 9.039%
- Activity [15]: 10.635 RPKM
- Activity (Mus musculus [16]): Active
- Activity [17]: 82.746%
- IC50 [18]: > 1 µM
- Activity [19]: 8.715 RPKM
- Activity (Mus musculus [20]): 0 pg
- Activity [21]: 76.544%
- concentration at 336 h [22]: 963 ng/mL
- Activity [23]: 0 RPKM
- Activity (Mus musculus [24]): inactive
- Time [25]: 6.755 s
- IC50 [26]: > 1 µM
- Time (Mus musculus [27]): 157.6 s
- Activity (Mus musculus [28]): Active
- Activity (Mus musculus [29]): 0
- Activity (Mus musculus [30]): Active
